# Hits are enriched below; roughly 6.1% of the tested compounds scored in any of these assays.
# RAM inhibit: yeast RAM network inhibition. AID 868. S. cerevisiae dse1pr::URA3 reporter, 5-FOA growth OD615, 2 d; analog-sensitive cbk1-as2 kinase mutant strain. inhibition, % at 50 µM. 190,000 compounds, 1.8% hits;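 active = inhibition above a set limit, 3 SD over mean compound inhibition, cut at about 8.4% in these data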;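 note: 0% = DMSO-only wells with no growth and 100% = 10 µM 1-NA-PP1 full growth; inhibition rescues growth on 5-FOA so higher OD means more RAM inhibition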
# hDAT+cocaine: human DAT dopamine uptake with cocaine, either direction; B-score at 10 µM; Q01959; 110,000 compounds, 1.3% hits; LLC-PK1 hDAT cells, [14C]-dopamine uptake with cocaine IC80; actives deviate in either direction; AID 449768;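 active = Z score or B-score, a plate-position-corrected score, falls beyond the plate's 99.7% confidence bounds, in either direction; inactive = both scores lie inside the 99.7% bounds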;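 note: scored against the spread of the other compound wells on the same plate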
# Target sequence (Q01959 whole entry, looked up): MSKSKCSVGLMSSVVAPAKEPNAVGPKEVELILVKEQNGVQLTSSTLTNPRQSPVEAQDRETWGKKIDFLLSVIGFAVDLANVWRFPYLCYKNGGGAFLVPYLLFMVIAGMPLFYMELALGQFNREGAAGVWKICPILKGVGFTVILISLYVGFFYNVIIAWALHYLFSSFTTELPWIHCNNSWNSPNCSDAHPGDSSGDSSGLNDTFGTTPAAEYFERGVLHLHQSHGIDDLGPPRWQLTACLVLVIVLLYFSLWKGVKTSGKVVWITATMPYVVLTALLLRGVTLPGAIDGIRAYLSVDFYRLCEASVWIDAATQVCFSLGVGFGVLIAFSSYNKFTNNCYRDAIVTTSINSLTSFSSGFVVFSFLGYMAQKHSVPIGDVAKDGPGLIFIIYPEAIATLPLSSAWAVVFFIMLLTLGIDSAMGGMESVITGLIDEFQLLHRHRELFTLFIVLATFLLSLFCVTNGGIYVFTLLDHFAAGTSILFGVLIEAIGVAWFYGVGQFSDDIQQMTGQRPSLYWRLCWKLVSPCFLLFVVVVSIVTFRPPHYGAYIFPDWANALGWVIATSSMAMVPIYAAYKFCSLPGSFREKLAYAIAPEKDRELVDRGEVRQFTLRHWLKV
# Yeast growth inh: reduces growth of yeast BB579 in restrictive medium; S. cerevisiae BB579 growth, OD615, 48 h; inhibition, % at 10 µM; 140,000 compounds, 0.51% hits; AID 804;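 active = inhibition above a set limit, 3 SD over the mean compound inhibition, cut at about 44% in these data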
#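 test system = yeast BB579 (DeaD) | buffer or medium = restrictive CSMM-D medium | doses = single compound dose of 10 µM, 0.25% DMSO final | times = 4 h preincubation and 48 h exposure at 30 °C | technique = culture absorbance at 615 nm | benchmarks = amphotericin B 10 µg/mL, positive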
# Measles CPE: protection of cells from measles virus. 140,000 compounds, 1.5% hits. Measles virus-infected cells, CPE protection, absorbance. protection (pct of control), % at 4 µM; in the data active = protection mostly above about 24%, no sharp cut-off; inactive = mostly below about 26%
# WT yeast gro inh: growth inhibition of WT yeast, mitochondrial fusion screen; mitochondrial fusion phenotypic screen, WT strain; inhibition, % at 10 µM; 190,000 compounds, 2.1% hits; in the data active = inhibition above about 58%; tested in S. cerevisiae
# Yeast life ext: extends the lifespan of yeast; 130,000 compounds, 0.68% hits; AID 775; S. cerevisiae growth with nicotinamide, OD615; deaD strain in restrictive glucose medium; inhibition of the nicotinamide effect, % at 10 µM;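 active = inhibition above a set limit, placed 3 SD over the median of all compounds, cut at about 26% in these data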;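 note: 0% = nicotinamide-treated wells and 100% = cells grown without nicotinamide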
#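 Assay system: engineered S. cerevisiae DeaD replicative-lifespan strain, galactose-grown log-phase cells; medium: restrictive CSMM-D dextrose medium; also added: nicotinamide, 1.5 mM, co-present with compound; schedule: 48 h compound exposure at 30 °C, humidified; detection: absorbance at 615 nm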
# RAM 5-FOA: RAM network inhibition, efflux-deficient strain | 1,200 tested, under 10 active | shares compounds with RAM inhibit | max inhibition, % | S. cerevisiae efflux-deficient reporter strain, 5-FOA growth OD615, 2 days; call rule not given here;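 note: plate controls were vehicle for no effect and reference inhibitor for full effect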
# An asterisk follows results filed as active; . = no result shown.
SMILES,RAM inhibit,hDAT+cocaine,Yeast growth inh,Measles CPE,WT yeast gro inh,Yeast life ext,RAM 5-FOA
Cc1cc2ncn(C3CC(=O)N(Cc4ccc(N5CCCC5=O)cc4)C3=O)c2cc1C (stereo not given),0,-0.16,19,10,4,-6,.
CC(C)OC(=O)/C(C#N)=C/c1cn(Cc2ccccc2)c2ccccc12,16*,.,-46,5,19,-1,6
CCOc1cc(C2NN=C(c3ccccc3)S2)ccc1OCc1ccc(F)cc1 (stereo not given),12*,0.028,-32,26,-2,-4,3
CCOc1ccccc1NC(=O)C(OC(=O)c1cc(C)oc1C)c1ccccc1 (stereo not given),14*,.,-28,16,5,0,5
CCOC(=O)c1cc(C#N)c(Oc2ccccc2)nc1-c1ccccc1,12*,-0.43,-6,3,2,-2,6
CCCCCCC(=O)NNC(=O)c1c(O)c2ccccc2n(CC)c1=O,4,.,.,.,-10,.,.
O=S(=O)(c1ccc(N2CCCC2)cc1)C(F)(F)F,0,-0.67,9,15,17,-12,.
CCOC(=O)c1cccc(NC(=O)CSc2nnc(COc3ccccc3C)o2)c1,12*,-0.12,6,12,-7,-3,1
CCc1oc2ccccc2c1C(=O)c1cc(Br)c(O)c(Br)c1,16*,0.68,82*,4,85*,-1,1
CCCCOc1ccc(C(=O)N/C(=C\c2ccc(OC)cc2)C(=O)OCc2ccco2)cc1,12*,1,-61,18,22,1,7
Cc1ccc(S(=O)(=O)N2CCC(=O)N(C(COCc3cccc(C(F)(F)F)c3)C(C)C)CC2)cc1 (stereo not given),13*,-0.46,-23,21,32,2,2
CCN(CC)S(=O)(=O)c1ccc(-c2nnco2)cc1,2,-0.65,2,2,8,-3,.
CC(=O)c1ccc(NC(=S)NC2CCCC(C)C2C)cc1 (stereo not given),20*,.,.,.,23,.,2
CCSC1=N/C(=C/c2ccsc2)C(=O)N1c1ccccc1,12*,.,-29,25,45,0,3
O=C(CCn1cnc(-c2ccccc2)c1-c1ccccc1)N/N=C/c1ccccc1O,3,.,-16,5,-11,-3,.
O=C(CSc1ccccc1)N(c1ccc(Br)cc1)c1nccs1,12*,.,-31,5,38,7,1
Cc1cccc(C)c1N1CCN(C(=O)Cn2cncn2)CC1,-1,.,.,.,-13,.,.
O=C(CSc1nc(-c2ccco2)cc(C(F)(F)F)n1)NCCc1ccccc1,14*,0.024,-19,3,2,-3,2
Fc1ccc(-c2csc(-c3ccncc3)n2)cc1,1,.,.,.,21,.,.
COc1ccc2c(C)cc(SCC(=O)c3ccc4c(c3)OCO4)nc2c1,12*,-0.27,-15,25,2,-12,5
Cc1nnc(NC(=O)Nc2cccc(Cl)c2)s1,3,0.26,-35,5,3,-5,.
CCc1ccc(NC(=O)Cn2c(SC)nc3ccccc32)cc1,21*,-0.38,-13,3,5,-2,3
COc1ccc(/C=C/C(=O)c2sc(-c3ccccc3)nc2C)cc1,13*,2.3,-50,15,30,-4,1
C=CCn1c2ccccc2c2nnc(SCN3C(=O)c4ccccc4C3=O)nc21,3,-0.015,-46,5,17,-4,.
Cc1ccc(/C=N/NC(=O)c2ccco2)s1,0,0.16,8,16,2,-9,.
SMILES,RAM inhibit,hDAT+cocaine,Yeast growth inh,Measles CPE,WT yeast gro inh,Yeast life ext,RAM 5-FOA
O=C(C1CCN(S(=O)(=O)c2cccc3cccnc23)CC1)N1CCN(c2ccc(Cl)cc2)CC1,3,1.9,-93,19,22,-6,.
O=C(N=Nc1c(O)n(C2OC(=O)c3ccccc32)c2ccccc12)c1ccc(O)cc1 (stereo not given),12*,.,-35,21,-8,-3,4
Cc1cc2nc(CCN(C(=S)NCC(C)C)C3CCCC3)[nH]c2cc1C,-1,2.7*,-30,26,.,-7,.
Cc1cc(C)n(Cc2ccc(NC(=O)c3ccc(COc4ccccc4Br)cc3)cc2)n1,2,.,-9,12,35,-7,.
O=C(OC(c1ccc(NS(=O)(=O)c2ccccc2)cc1)(C(F)(F)F)C(F)(F)F)c1ccccc1,13*,.,-15,4,87*,10,2
Cc1cc(C)nc(N2N=C(CSc3ccc(Cl)cc3)CC2=O)n1,13*,.,.,.,-2,.,1
Cn1c(=O)c2c(nc(SCCN3CCOCC3)n2Cc2ccccc2Cl)n(C)c1=O,1,1.1,-40,16,5,0,.
COc1ccccc1CCn1cnc2c3cc(C)ccc3n(C)c2c1=O,4,0.75,-33,4,-5,-21,.
C=C(C)COc1ccc(-c2[nH]ncc2-c2ccc(OC)c(OC)c2)c(O)c1,14*,1,-33,9,6,-21,2
CCc1ccccc1NC(=O)c1cc(C2CC2)on1,2,0.37,-43,12,13,-11,.
C/C(=N\OC(=O)c1ccc(OC(C)C)cc1)c1ccc(C)c(C)c1,12*,0.51,-16,3,33,-8,3
CN(C)c1ccnc2sc3c(SCc4ccc(Cl)cc4)ncnc3c12,19*,.,-14,6,-4,7,6
Cc1cccc(N(CC(=O)NC2CCCCC2)C(=O)c2c(C)noc2C)c1,1,0.38,7,22,-3,-3,.
CC(C)C(c1nnnn1C1CCCC1)N(C)C1CCCCC1 (stereo not given),0,0.056,-27,18,-2,-1,.
NC(=O)/C(=N\OC(=O)c1ccco1)c1nc(-c2ccc(Br)cc2)cs1,4,-0.2,-20,3,3,-23,.
Cn1c(=O)[nH]c(Nc2ccccc2)c([N+](=O)[O-])c1=O,2,.,.,.,-13,.,.
N#CC(Nc1ccccc1)c1ccccc1OCc1ccccc1 (stereo not given),14*,-0.46,-47,24,.,26,1
Cc1cc(Br)ccc1OCC(=O)N1CCCCCC1,21*,-0.89,-7,28,17,-6,1
O=C(COC(=O)CCN1C(=O)/C(=C\C=C\c2ccccc2)SC1=S)Nc1ccc(Br)cc1,16*,.,.,.,10,.,2
CCOc1ccc(NC(=O)CSc2nnc(-c3ccccc3Cl)n2Cc2ccco2)cc1,15*,0.13,-48,13,4,-25,2
C/C=C/C=C/[C@H]1Cc2cc(O)cc(O)c2O1,.,-1.6,.,.,.,.,.

# Compound activity from PubChem BioAssay.
